Measured values published in ChEMBL document CHEMBL2010670, “Discovery of a clinical stage multi-kinase inhibitor sodium (E)-2-{2-methoxy-5-[(2',4',6'-trimethoxystyrylsulfonyl)methyl]phenylamino}acetate (ON 01910.Na): synthesis, structure-activity relationship, and biological activity” (J Med Chem, 2011).

Key:
[1] = Cytotoxicity against human RF48 cells after 96 hrs by trypan blue exclusion assay; type: functional, cell-based; conditions: RF48, 96 h
How it was run: (§1)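 Cells grown in DMEM or RPMI with 10% FBS and 1 unit/mL penicillin-streptomycin, seeded at 1.0 × 10⁵ cells/mL/well in 6-well dishes; compound added 24 h later at various concentrations. After 96 h of treatment, viable cells counted by trypan blue exclusion in duplicate wells; dose-response end point.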

[2] = tested on: HCT-116; test: Cytotoxicity against human HCT116 cells after 96 hrs by trypan blue exclusion assay; type: functional, cell-based; conditions: HCT-116, 96 h
How it was run: (§2)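 Cells grown in DMEM or RPMI with 10% FBS and penicillin-streptomycin, seeded at 1.0 × 10⁵ cells/mL/well in 6-well dishes. Compound added at a range of concentrations 24 h after seeding. Viable cells counted by trypan blue exclusion from duplicate wells after 96 h of exposure; dose-response end point.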

[3] = Cytotoxicity against human […] cells after 96 hrs by trypan blue exclusion assay; type: functional, cell-based; how it was run: as §1
[4] = tested on: OPM-2; test: Cytotoxicity against human OPM2 cells after 96 hrs by trypan blue exclusion assay; type: functional, cell-based; conditions: OPM-2, 96 h; how it was run: as §2
[5] = tested on: OVCAR-3; test: Cytotoxicity against human OVCAR3 cells after 96 hrs by trypan blue exclusion assay; type: functional, cell-based; conditions: OVCAR-3, 96 h; how it was run: as §2
[6] = tested on: BXPC-3; test: Cytotoxicity against human BxPC3 cells after 96 hrs by trypan blue exclusion assay; type: functional, cell-based; conditions: BXPC-3, 96 h; how it was run: as §2
[7] = tested on: Daudi; test: Cytotoxicity against human Daudi cells after 96 hrs by trypan blue exclusion assay; type: functional, cell-based; how it was run: as §2
[8] = tested on: BT-20; test: Antitumor activity in human BT20 cells xenografted in NCR-nu/nu, Taconic mouse assessed as decrease in tumor volume at 200 mg/kg, ip administered every other day for 22 days relative to control; type: functional; conditions: route intraperitoneal
How it was run: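 Female athymic NCR-nu/nu mice received 0.5–1.0 x10⁷ BT20 cells subcutaneously in the hind leg. Dosing began about 14 days later, with tumors near 70 mm³. Groups of N=9 got 200 mg/kg in PBS or PBS vehicle, Q2D x 20. Two tumor dimensions were measured by caliper three times weekly, and V = L×S²×π/6. Body weight and toxicity signs were tracked. Group means ±SEM.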

[9] = tested on: PANC-1; test: Cytotoxicity against human PANC1 cells after 96 hrs by trypan blue exclusion assay; type: functional, cell-based; conditions: PANC-1, 96 h; how it was run: as §2
[10] = Aqueous solubility of the compound; type: physicochemical; conditions: water
[11] = Cytotoxicity against human WM278 cells after 96 hrs by trypan blue exclusion assay; type: functional, cell-based; conditions: WM278, 96 h; how it was run: as §1
[12] = tested on: HeLa; test: Cytotoxicity against human HeLa cells after 96 hrs by trypan blue exclusion assay; type: functional, cell-based; how it was run: as §2
[13] = tested on: Mus musculus; test: Toxicity against NCR-nu/nu, Taconic mouse xenografted with human BT20 cells assessed as decrease in body weight at 200 mg/kg, ip administered every other day for 22 days; type: organism-based, BT-20; parameters: dose 200 mg/kg, route intraperitoneal; scale not given: the % may be the effect or the level left; conditions: in vivo, 528 h
How it was run: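 Female athymic nude mice bearing subcutaneous BT20 hind-leg xenografts (0.5–1.0 × 10⁷ cells) grouped about 14 days later at ~70 mm³ (N=9). Dosed 200 mg/kg in PBS or PBS alone, Q2D × 20; methods state tail-vein IV, legend states IP. Body weight recorded at each tumor measurement, three times weekly; observed for toxicity signs; mean ± SEM.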

[14] = tested on: SK-BR-3; test: Cytotoxicity against human SKBR3 cells after 96 hrs by trypan blue exclusion assay; type: functional, cell-based; conditions: SK-BR-3, 96 h; how it was run: as §1
[15] = tested on: HCT-15; test: Cytotoxicity against human HCT15 cells after 96 hrs by trypan blue exclusion assay; type: functional, cell-based; conditions: HCT-15, 96 h; how it was run: as §2
[16] = Cytotoxicity against multidrug-resistant human MES-SA/Dx5 cells assessed as cell viability after 96 hrs by trypan blue exclusion; type: functional, cell-based; conditions: MES-SA/Dx5, 96 h; how it was run: as §1
[17] = Cytotoxicity against human WM793 cells after 96 hrs by trypan blue exclusion assay; type: functional, cell-based; conditions: WM793, 96 h; how it was run: as §1
[18] = Cytotoxicity against human HCC1428 cells after 96 hrs by trypan blue exclusion assay; type: functional, cell-based; conditions: HCC1428, 96 h; how it was run: as §2
[19] = tested on: CEM/C2; test: Resistance ratio of IC50 for human CEM cells to IC50 for multidrug-resistant human CEM/C2 cells; type: functional
How it was run: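 Cells were grown in DMEM or RPMI with 10% FBS and plated at 1.0 × 10⁵ cells/mL/well in 6-well dishes. Compound was added 24 h later at various concentrations for 96 h. Viable cells were counted from duplicate wells by trypan blue exclusion, and the IC50 of each line gave the ratio.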

[20] = Cytotoxicity against human WM1341D cells after 96 hrs by trypan blue exclusion assay; type: functional, cell-based; how it was run: as §1
[21] = tested on: RPMI-7951; test: Cytotoxicity against human RPMI7951 cells after 96 hrs by trypan blue exclusion assay; type: functional, cell-based; conditions: RPMI-7951, 96 h; how it was run: as §1
[22] = tested on: NCI-H157; test: Cytotoxicity against human NCI-H157 cells after 96 hrs by trypan blue exclusion assay; type: functional, cell-based; conditions: NCI-H157, 96 h; how it was run: as §2
[23] = tested on: SW480; test: Cytotoxicity against human SW480 cells after 96 hrs by trypan blue exclusion assay; type: functional, cell-based; conditions: SW480, 96 h; how it was run: as §1
[24] = Cytotoxicity against human WM983A cells after 96 hrs by trypan blue exclusion assay; type: functional, cell-based; how it was run: as §1
[25] = tested on: MDA-MB-157; test: Cytotoxicity against human MDA-MB-157 cells after 96 hrs by trypan blue exclusion assay; type: functional, cell-based; conditions: MDA-MB-157, 96 h; how it was run: as §2
[26] = tested on: MIA PaCa-2; test: Cytotoxicity against human MIAPaCa2 cells after 96 hrs by trypan blue exclusion assay; type: functional, cell-based; conditions: MIA PaCa-2, 96 h; how it was run: as §2
[27] = tested on: HL-60; test: Cytotoxicity against human HL60 cells after 96 hrs by trypan blue exclusion assay; type: functional, cell-based; conditions: HL-60, 96 h; how it was run: as §2

## COc1cc(OC)c(/C=C/S(=O)(=O)Cc2ccc(OC)c(NCC(=O)[O-])c2)c(OC)c1.[Na+] [RIGOSERTIB SODIUM]
[1]
  IC50: 50 nM
[2]
  IC50: 75 nM
[3]
  IC50: 10 nM
[4]
  IC50: 15 nM
[5]
  IC50: 75 nM
[6]
  IC50: 75 nM
[7]
  IC50: 150 nM
[8]
  fold change (FC): 2.5
[9]
  IC50: 40 nM
[10]
  solubility: 28 mg/mL
[11]
  IC50: 150 nM
[12]
  IC50: 100 nM
[13]
  Activity: < 10%
[14]
  IC50: 75 nM
[15]
  IC50: 90 nM
[16]
  IC50: 100 nM
[17]
  IC50: 75 nM
[18]
  IC50: 60 nM
[19]
  Ratio IC50: 2
[20]
  IC50: 100 nM
[21]
  IC50: 25 nM
[22]
  IC50: 80 nM
[23]
  IC50: 60 nM
[24]
  IC50: 40 nM
[25]
  IC50: 75 nM
[26]
  IC50: 50 nM
[27]
  IC50: 20 nM
